From ChEMBL document CHEMBL3259569 (J Med Chem, 2014)
Activity calls are given as the source filed them. No cut-off for these calls is given here.

Key:
Mus musculus [1] = test: Toxicity in ICR mouse at 400 to 1000 mg/kg, po treated for 7 days measured for 1 week; type: organism-based; set-up: dose 400-1000 mg/kg, route oral; conditions: in vivo, 168 h
How it was run: (§1)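 ICR mice fasted overnight, then given vehicle (0.2 mL/20 g) or compound orally at 400, 600 or 1000 mg/kg (n = 10/group) daily for 7 days, then monitored 1 week; weighed daily for 1 week, then twice weekly; 2/10 deaths defines toxic dose.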

[2] = target: T1, Protein deacetylase HDAC6 (Homo sapiens, UniProt Q9UBN7); test: Inhibition of HDAC6 (unknown origin) using RHKK(Ac) (379 to 382) p53 peptide as substrate by fluorescence assay
T1 sequence (Q9UBN7 whole entry): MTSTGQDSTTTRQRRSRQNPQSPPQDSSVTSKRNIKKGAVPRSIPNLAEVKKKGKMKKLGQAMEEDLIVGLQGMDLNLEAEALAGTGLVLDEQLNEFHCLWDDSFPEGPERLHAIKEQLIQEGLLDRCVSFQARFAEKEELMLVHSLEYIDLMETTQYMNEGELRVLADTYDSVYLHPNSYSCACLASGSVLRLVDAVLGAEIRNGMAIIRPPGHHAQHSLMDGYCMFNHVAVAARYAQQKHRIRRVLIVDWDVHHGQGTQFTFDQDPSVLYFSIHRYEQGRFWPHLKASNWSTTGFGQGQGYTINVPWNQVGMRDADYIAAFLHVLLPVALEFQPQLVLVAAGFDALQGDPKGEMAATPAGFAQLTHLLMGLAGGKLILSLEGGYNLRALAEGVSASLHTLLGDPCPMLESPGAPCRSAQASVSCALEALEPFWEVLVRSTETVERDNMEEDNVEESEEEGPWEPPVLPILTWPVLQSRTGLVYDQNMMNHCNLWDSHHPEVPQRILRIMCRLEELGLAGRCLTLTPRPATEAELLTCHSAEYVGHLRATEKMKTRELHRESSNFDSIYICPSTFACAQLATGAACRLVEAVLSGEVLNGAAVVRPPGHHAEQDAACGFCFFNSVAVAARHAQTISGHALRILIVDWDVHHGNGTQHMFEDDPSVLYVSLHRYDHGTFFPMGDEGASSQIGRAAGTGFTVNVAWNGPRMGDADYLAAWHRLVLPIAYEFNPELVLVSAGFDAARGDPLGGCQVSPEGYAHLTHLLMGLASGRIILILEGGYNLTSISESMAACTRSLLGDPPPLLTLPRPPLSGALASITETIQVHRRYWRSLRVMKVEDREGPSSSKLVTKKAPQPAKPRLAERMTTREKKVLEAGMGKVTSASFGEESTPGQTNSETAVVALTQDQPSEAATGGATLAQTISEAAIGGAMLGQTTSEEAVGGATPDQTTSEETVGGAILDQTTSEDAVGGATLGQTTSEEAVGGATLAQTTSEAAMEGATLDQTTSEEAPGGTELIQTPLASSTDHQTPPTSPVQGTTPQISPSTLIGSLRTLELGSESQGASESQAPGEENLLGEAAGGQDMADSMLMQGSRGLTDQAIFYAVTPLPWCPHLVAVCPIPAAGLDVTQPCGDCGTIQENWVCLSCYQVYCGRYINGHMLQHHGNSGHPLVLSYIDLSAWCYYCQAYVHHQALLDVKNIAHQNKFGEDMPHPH

[3] = Cytotoxicity against human HONE1 cells by MTT assay; type: functional, cell-based
[4] = Cytotoxicity against human MKN45 cells by MTT assay; type: functional, cell-based; conditions: MKN-45
Histone deacetylase 8 = target: T2, Histone deacetylase 8 (Homo sapiens, UniProt Q9BY41); test: Inhibition of HDAC8 (unknown origin) by fluorescence assay
T2 sequence (Q9BY41 whole entry): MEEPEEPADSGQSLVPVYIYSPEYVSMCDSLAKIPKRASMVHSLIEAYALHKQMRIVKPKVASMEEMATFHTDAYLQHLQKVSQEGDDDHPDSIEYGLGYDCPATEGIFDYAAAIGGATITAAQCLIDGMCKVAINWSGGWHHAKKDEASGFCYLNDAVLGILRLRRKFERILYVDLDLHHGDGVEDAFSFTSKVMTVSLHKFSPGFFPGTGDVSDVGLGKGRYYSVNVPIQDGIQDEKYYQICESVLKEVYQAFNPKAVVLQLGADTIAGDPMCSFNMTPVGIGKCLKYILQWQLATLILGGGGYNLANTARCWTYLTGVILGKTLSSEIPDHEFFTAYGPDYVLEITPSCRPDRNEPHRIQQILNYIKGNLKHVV
How it was run: (§2)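 Run by a contract testing lab. Compounds were dissolved in DMSO and tested in 10-dose IC50 mode, using 3-fold serial dilution starting at 10 μM. IC50 was taken from the dose series.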

TSGH = test: Cytotoxicity against human TSGH cells by MTT assay; type: functional, cell-based
Histone deacetylase 9 = Histone deacetylase 9 (Homo sapiens, UniProt Q9UKV0); test: Inhibition of HDAC9 (unknown origin) by fluorescence assay; how it was run: as §2
HCT-116 [5] = test: Antitumor activity against human HCT116 cells xenografted in nude athymic mouse assessed as tumor growth inhibition at 25 mg/kg/day, po after 2 to 16 days relative to control; type: functional; conditions: read-out: TGI
Histone deacetylase 1 = Histone deacetylase 1 (Homo sapiens, UniProt Q13547); test: Inhibition of HDAC1 (unknown origin) using RHKK(Ac) (379 to 382) p53 peptide as substrate by fluorescence assay
[6] = Clearance in ICR mouse at 2 mg/kg, iv by LC-MS/MS analysis; type: ADME, organism-based; set-up: dose 2 mg/kg, route intravenous; conditions: in vivo
HCT-116 [7] = test: Cytotoxicity against p53 knock down human HCT116 cells at 0.1 to 3 uM after 72 hrs by MTT assay; type: functional, cell-based
Histone deacetylase = test: Inhibition of HDAC in human HeLa cell nuclear extract using Boc-Lys(Ac)-AMC as substrate after 30 mins by fluorimetric analysis; type: protein assay
[8] = AUC (0 to infinity) in ICR mouse at 10 mg/kg, po by LC-MS/MS analysis; type: ADME, organism-based; set-up: time infinity, dose 10 mg/kg, route oral; conditions: plasma
Mus musculus [9] = test: Toxicity in ICR mouse assessed as change in body weight at 400 to 1000 mg/kg, po treated for 7 days measured for 1 week; type: organism-based; set-up: dose 400-1000 mg/kg, route oral; conditions: in vivo, 168 h; how it was run: as §1
HCT-116 [10] = test: Antitumor activity against human HCT116 cells xenografted in nude athymic mouse assessed as tumor growth inhibition at 100 mg/kg/day, po after 2 to 16 days relative to control; type: functional; conditions: read-out: TGI
[11] = Cytotoxicity against human H460 cells by MTT assay; type: functional, cell-based; conditions: NCI-H460
How it was run: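 Antiproliferative IC50 in H460 cells; mean ± SD of at least three independent experiments.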

HCT-116 [12] = test: Induction of apoptosis in human HCT116 cells assessed as caspase-3 activation at 3 uM after 24 hrs by Western blotting analysis in presence of Z-VAD-FMK; type: functional, cell-based
How it was run: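 HCT116 cells treated 24 h with 3 μM compound with or without 20 μM z-VAD-fmk pan-caspase inhibitor; caspase 3 and PARP assessed by Western blot.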

MCF7 = test: Cytotoxicity against human MCF7 cells by MTT assay; type: functional, cell-based
[13] = Cmax in ICR mouse at 10 mg/kg, po by LC-MS/MS analysis; type: ADME, organism-based; set-up: dose 10 mg/kg, route oral; conditions: in vivo
KB = test: Cytotoxicity against human KB cells by MTT assay; type: functional, cell-based

Sequence of Histone deacetylase 1 (Q13547 whole entry): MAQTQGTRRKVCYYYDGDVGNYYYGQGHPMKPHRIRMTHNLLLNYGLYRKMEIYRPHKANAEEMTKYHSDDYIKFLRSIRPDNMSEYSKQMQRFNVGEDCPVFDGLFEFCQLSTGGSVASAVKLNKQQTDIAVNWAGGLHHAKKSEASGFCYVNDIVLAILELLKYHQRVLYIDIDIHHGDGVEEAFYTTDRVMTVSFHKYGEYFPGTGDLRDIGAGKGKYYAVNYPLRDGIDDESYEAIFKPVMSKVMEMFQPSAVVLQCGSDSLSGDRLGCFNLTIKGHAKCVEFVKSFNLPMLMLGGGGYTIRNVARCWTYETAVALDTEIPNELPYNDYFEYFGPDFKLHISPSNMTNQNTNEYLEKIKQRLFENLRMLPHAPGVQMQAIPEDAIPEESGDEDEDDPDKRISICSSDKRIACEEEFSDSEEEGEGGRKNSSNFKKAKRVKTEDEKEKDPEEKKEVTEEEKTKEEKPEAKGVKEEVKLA
Sequence of Histone deacetylase 9 (Q9UKV0 whole entry): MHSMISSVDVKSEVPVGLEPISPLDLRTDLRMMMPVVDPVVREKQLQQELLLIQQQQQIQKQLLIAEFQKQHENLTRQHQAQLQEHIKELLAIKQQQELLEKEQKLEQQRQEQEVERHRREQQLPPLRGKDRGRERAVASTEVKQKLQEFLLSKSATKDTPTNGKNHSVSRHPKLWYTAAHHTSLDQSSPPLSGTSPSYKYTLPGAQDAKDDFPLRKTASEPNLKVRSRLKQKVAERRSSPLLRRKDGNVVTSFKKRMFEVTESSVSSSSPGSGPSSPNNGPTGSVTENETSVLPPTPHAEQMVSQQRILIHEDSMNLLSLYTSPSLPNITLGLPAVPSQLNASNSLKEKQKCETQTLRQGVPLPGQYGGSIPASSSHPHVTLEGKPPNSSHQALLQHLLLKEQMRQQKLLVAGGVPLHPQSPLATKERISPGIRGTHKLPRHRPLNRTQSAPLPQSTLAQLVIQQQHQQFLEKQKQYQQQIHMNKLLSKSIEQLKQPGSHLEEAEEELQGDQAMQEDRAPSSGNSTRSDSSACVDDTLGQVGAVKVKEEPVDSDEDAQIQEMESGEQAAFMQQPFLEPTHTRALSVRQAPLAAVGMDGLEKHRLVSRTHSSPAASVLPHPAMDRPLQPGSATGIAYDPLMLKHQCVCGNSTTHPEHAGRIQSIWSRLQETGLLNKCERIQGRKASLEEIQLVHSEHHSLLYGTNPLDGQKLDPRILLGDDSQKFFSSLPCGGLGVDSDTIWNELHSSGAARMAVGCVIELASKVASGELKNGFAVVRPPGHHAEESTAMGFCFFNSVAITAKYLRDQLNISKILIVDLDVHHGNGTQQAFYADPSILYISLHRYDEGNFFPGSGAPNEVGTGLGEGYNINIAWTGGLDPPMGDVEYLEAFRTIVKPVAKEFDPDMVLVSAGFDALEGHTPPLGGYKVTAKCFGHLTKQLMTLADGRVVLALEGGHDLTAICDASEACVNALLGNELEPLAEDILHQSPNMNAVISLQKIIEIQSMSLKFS

**Q.** What does the source list for O=C(/C=C/c1cccc(S(=O)(=O)n2ccc3cccnc32)c1)NO?
**A.** Activity (Mus musculus [1]): Non-toxic; IC50 [2]: 5.2 nM; IC50 [3]: 1200 nM; IC50 [4]: 2510 nM; IC50 (Histone deacetylase 8): 1390 nM; IC50 (TSGH): 2100 nM; IC50 (Histone deacetylase 9): 5340 nM; inhibition in vivo at 25 mg/kg/day (HCT-116 [5]): 55.8%; IC50 (Histone deacetylase 1): 310 nM; clearance [6]: 127 mL/min/kg; Activity (HCT-116 [7]): inactive; IC50 (Histone deacetylase): 100 nM; AUC(0-inf) [8]: 466 ng·h/mL; Activity (Mus musculus [9]): Non-toxic; inhibition in vivo at 100 mg/kg/day (HCT-116 [10]): 66.9%; IC50 [11]: 570 nM; Activity (HCT-116 [12]): inactive; IC50 (MCF7): 1330 nM; Cmax [13]: 409 ng/mL; IC50 (KB): 760 nM
